A selection: hits, their analogues and other compounds. The true share with any hit is near 2.7%.
NTR1 agonist: activates human neurotensin receptor 1; activation, % at 20 µM; NTR1-U2OS beta-arrestin-GFP spot imaging, agonist mode; 330,000 tested, 0.17% active; P30989; AID 493036;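 active means activation at or above 40% of the spot to cytoplasm intensity ratio, with at least 20 cells analyzed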
Target sequence (P30989 whole entry, looked up): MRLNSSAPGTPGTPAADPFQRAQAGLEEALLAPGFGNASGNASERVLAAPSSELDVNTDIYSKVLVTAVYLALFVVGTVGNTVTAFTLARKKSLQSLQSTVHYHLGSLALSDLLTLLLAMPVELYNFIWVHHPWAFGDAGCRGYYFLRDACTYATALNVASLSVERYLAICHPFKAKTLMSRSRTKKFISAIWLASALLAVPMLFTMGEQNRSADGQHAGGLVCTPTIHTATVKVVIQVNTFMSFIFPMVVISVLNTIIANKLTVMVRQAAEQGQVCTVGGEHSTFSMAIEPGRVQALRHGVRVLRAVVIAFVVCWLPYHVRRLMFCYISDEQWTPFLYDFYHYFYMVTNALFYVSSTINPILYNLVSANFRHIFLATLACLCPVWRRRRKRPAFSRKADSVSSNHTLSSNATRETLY
m5-HT2A agonist: agonists of mouse serotonin 5-HT2A receptor (HTR2A); 360,000 tested, 0.66% active; CHO-K1 mHTR2A beta-arrestin complementation, luminescence; percent of 30 µM serotonin response; P35363; activation, % at 7.6 µM;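 active means activation above a run cutoff, the mean activation of all tested compounds plus 3 SD, cut at about 14% in these data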
MC4R antag cAMP: blocks human MC4R cAMP signaling | P32245 | MC4R-expressing cells, MTII-stimulated cAMP, LANCE TR-FRET | inhibition, % at 6.5 µM | 360,000 tested, 0.48% active;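 active means inhibition above its plate's cutoff, the mean of tested wells on that plate plus 3 SD, cut at about 29% in these data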
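material = U2OS cells stably expressing human melanocortin 4 receptor (MC4R) | also added = Melanotan II challenge | dosing = single nominal compound dose of 6.5 µM | detection = TR-FRET with Eu-cAMP and labeled anti-cAMP, 671 nm | replication = singlicate | timing = compound 30 min, challenge 1 h, detection 1 h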
PREPL inh: inhibits the human prolyl oligopeptidase-like enzyme. 320,000 tested, 0.68% active. recombinant PREPL, fluorescence polarization activity-based probe. inhibition, % at 5.96 µM; in the data active means inhibition above about 43%
Lipid droplet: modulators of hepatic lipid droplet formation; AML12 mouse hepatocytes, oleate lipid droplets, BODIPY imaging; inhibition, % at 6.5 µM; 240,000 tested, 0.4% active;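 active means lipid droplet intensity inhibited by at least 50%, with more than 500 cells counted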
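Assay system: AML12 hepatocytes (mouse) / Also added: 100 µM oleic acid challenge / Times: overnight treatment with compound plus oleate / Detection: high-content imaging of BODIPY-stained droplets and DAPI nuclei / Evaluation: % inhibition of lipid droplet signal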
MC4R ag barr: activates human MC4R beta-arrestin recruitment; P32245; U2OS MC4R beta-arrestin complementation, luminescence; percent of melanotan II response, DMSO zero; activation, % at 8.9 µM; 360,000 tested, 0.98% active; AID 540308;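 active means activation above a per-plate cutoff, the mean activation of sample wells on that plate plus 3 SD, cut at about 8% in these data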
MOR ag counter: counter-screen for mouse HTR2A agonists: human mu opioid receptor agonists; 2,300 tested, 5.3% active; U2OS OPRM1 beta-arrestin PathHunter, luminescence; DMSO 0%, DAMGO 9.3 µM 100%; activation, % at 9.3 µM; AID 624380; shares compounds with m5-HT2A agonist;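 active means mean activation above the mean of DMSO-only wells plus 3 SD, cut at about 0.5% in these data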
m5-HT2A ag conf: confirmation of mouse HTR2A serotonin receptor agonists | shares compounds with m5-HT2A agonist | CHO-K1 PathHunter beta-arrestin recruitment, luminescence; DMSO 0%, 30 µM serotonin 100% | activation, % at 7.6 µM | 2,300 tested, 19% active | AID 624381;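 active means mean activation across triplicates above the hit threshold derived in the original primary screen, cut at about 15% in these data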
Large screens that a line does not name were inactive (follow-up assays come after a bar, where shown).

Cc1ccsc1C(=O)N1CCN(C(=O)c2ccco2)CC1	m5-HT2A agonist 17.3 (no result: Lipid droplet) | MOR ag counter inactive | m5-HT2A ag conf inactive
O=C(CNS(=O)(=O)c1ccc(Br)cc1)N1CCN(Cc2ccccc2)CC1	m5-HT2A agonist 15 | MOR ag counter inactive | m5-HT2A ag conf 17
COc1ccc(NC(=S)N2CCN(c3ncccn3)CC2)c(OC)c1	none
CC1(C)CC(=O)c2cnc(NC(=O)CSC(=S)N3CCCCC3)nc2C1	none
COc1ccc(OCC(=O)Nc2ccc(NC(=O)c3cccs3)cc2)cc1	none
COc1ccc2[nH]cc(CCNS(=O)(=O)c3ccc(NC(C)=O)cc3)c2c1	m5-HT2A agonist 31 | MOR ag counter inactive | m5-HT2A ag conf 15
O=C(O)c1ccccc1Nc1ccnc(C(F)(F)F)c1	m5-HT2A agonist 19 | MOR ag counter inactive | m5-HT2A ag conf inactive
COCc1ccc(C(=O)Nc2ccc(C(=O)O)cc2)o1	none
CCN(CC)CCN(Cc1cc2cc3c(cc2[nH]c1=O)OCCO3)C(=S)NCC(C)C	m5-HT2A agonist 22 | MOR ag counter inactive | m5-HT2A ag conf inactive
COc1ccc(NC(=O)NCCN2CCN(c3cc(OC)ccc3OC)CC2)cc1	none
CCOc1ccccc1CN1CCNC(=O)C1CC(=O)NCCN1CCOC1=O (stereo unspecified)	m5-HT2A agonist 15 | MOR ag counter inactive | m5-HT2A ag conf inactive
COCC1CCN(C(=O)C2CCC(=O)N(CCc3cccc(F)c3)C2)CC1 (stereo unspecified)	none
C=CCN1C(=O)C(O)(CC(=O)c2ccc(N)cc2)c2ccccc21 (stereo unspecified)	m5-HT2A agonist 23 (no result: Lipid droplet) | MOR ag counter inactive | m5-HT2A ag conf inactive
Cc1ccccc1C(=O)c1cccn1CC(=O)NCc1ccc2c(c1)OCO2	none
Cn1nccc1C(=O)NC1CCCc2c1cnn2-c1ccc(C(C)(C)C)cc1 (stereo unspecified)	none
CN(C)/C=C(\C#N)C(=O)N/N=C/c1ccc(Cl)cc1	none
COc1ccccc1NS(=O)(=O)c1ccc(C)c(C(=O)NCC(c2cccs2)N2CCOCC2)c1 (stereo unspecified)	m5-HT2A agonist 19 (no result: NTR1 agonist, PREPL inh, Lipid droplet) | MOR ag counter inactive | m5-HT2A ag conf inactive
C/C(Cn1nc([N+](=O)[O-])cc1C)=N\NC(=O)COc1ccc(Cl)cc1Cl	none
CC(C)(C)C(=O)N(Cc1nc2ccccc2c(=O)[nH]1)Cc1cccs1	m5-HT2A agonist 15 | MOR ag counter inactive | m5-HT2A ag conf inactive
CC(CN1CCN(Cc2ccccc2)CC1)OC(=O)c1ccco1 (stereo unspecified)	none
C/C(CC(=O)Nc1ccc(N(C)C)cc1)=N\NC(=O)c1ccccc1Cl	m5-HT2A agonist 16 (no result: NTR1 agonist, PREPL inh, Lipid droplet) | MOR ag counter 0.9 | m5-HT2A ag conf inactive
C=CCN1CCc2cc(O)c(O)cc2C(c2ccccc2)C1 (stereo unspecified)	m5-HT2A agonist 29 (no result: Lipid droplet) | MOR ag counter inactive | m5-HT2A ag conf 86
COc1ccc(/C=N/NC(=O)c2cccc([N+](=O)[O-])c2)cc1OC(=O)c1ccc(C)cc1	m5-HT2A agonist 20 (no result: Lipid droplet) | MOR ag counter inactive | m5-HT2A ag conf inactive
O=C(c1ccc(Br)o1)N1CCN(Cc2ccc3c(c2)OCO3)CC1	m5-HT2A agonist 17 (no result: Lipid droplet) | MOR ag counter 0.8 | m5-HT2A ag conf 20
OC(CNCCc1ccccc1)COc1ccc(OCC(O)CNCCc2ccccc2)cc1 (stereo unspecified)	none
Cc1ccc(CN2CCN(C(=O)c3ccco3)CC2)cc1	m5-HT2A agonist 42.8 | MOR ag counter inactive | m5-HT2A ag conf 120.7
Cc1cc(NC(=O)CN2CCN(C/C=C/c3ccccc3)CC2)c([N+](=O)[O-])cc1C	none
O=C(Cc1ccc(S(=O)(=O)N2CCOCC2)s1)Oc1ccc(F)cc1	none (no result: Lipid droplet)

Screening data: PubChem BioAssay, several laboratories
